Most compounds without a hit are left out; they make up all but 1.9% or so of the library.
Arr AP2 block: human beta-arrestin and AP2 interaction inhibition; FITC-arrestin peptide / GST-AP2 beads, flow cytometry; AP2 beta2 appendage carries R879A mutation; inhibition, % at 10 µM; actives 0.31% (n = 340,000); AID 504490;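 active = inhibition above a set limit, near 3 SD of compounds lacking own fluorescence, cut at about 54% in these data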;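 note: plate controls were DMSO wells for no effect and 5 µM unlabelled arrestin peptide for full effect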
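Measured by: flow cytometry, FL1 (488/535 nm); Material: AP2 appendage R879A on GSH beads; Evaluation: percent response; Timing: pre-incubation 12 min, peptide binding 1 h, room temperature; Also added: 50 nM FITC-arrestin peptide; Medium: PBS with 0.05% Tween 20 and 0.1% BSA.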
sPLA2-III inh: Inhibits HGIII-sPLA2 liposome hydrolysis, primary screen; QFRET BODIPY PC-A2 liposome hydrolysis, fluorescence; inhibition, % at 12.2 µM; actives 0.56% (n = 370,000); AID 743126;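 active = inhibition above mean plus 3 SD of compounds lying within the high and low control bounds, cut at about 19% in these data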;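 note: 0% = median of test compound wells and 100% = no enzyme DMSO wells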
proCasp3 act: activates human procaspase-3. P42574. recombinant procaspase-3 D3A, Ac-DEVD-pNA absorbance 405 nm. activation, % at 8.5 µM. actives 0.11% (n = 330,000);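 active = activation above the mean of all tested compounds plus 3 SD, cut at about 21% in these data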;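 note: 0% = DMSO alone and 100% = DMSO wells spiked with extra 5 µM PC-3 D3A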
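Assay system: Procaspase-3 D3A mutant, all three cleavage aspartates alanine. Buffer or medium: Zinc-free HEPES saline buffer with Triton X-100. Times: 1 h compound preincubation, 2 h substrate hydrolysis at 25 °C. Measured by: 405 nm absorbance of p-nitroaniline, reads at 0 and 120 min. Read-out basis: percent activation relative to control range. Replicates: singlicate.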
PLC-beta3 inh: PLC-beta3 (human) inhibition, primary screen. inhibition, % at 12.2 µM. Q01970. actives 0.18% (n = 370,000). Purified PLC-beta3, fluorogenic substrate, fluorescence; in the data active = inhibition above about 11%;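 note: 0% = median of compound wells on plate and 100% = full blocker control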
Target sequence (Q01970 whole entry, looked up): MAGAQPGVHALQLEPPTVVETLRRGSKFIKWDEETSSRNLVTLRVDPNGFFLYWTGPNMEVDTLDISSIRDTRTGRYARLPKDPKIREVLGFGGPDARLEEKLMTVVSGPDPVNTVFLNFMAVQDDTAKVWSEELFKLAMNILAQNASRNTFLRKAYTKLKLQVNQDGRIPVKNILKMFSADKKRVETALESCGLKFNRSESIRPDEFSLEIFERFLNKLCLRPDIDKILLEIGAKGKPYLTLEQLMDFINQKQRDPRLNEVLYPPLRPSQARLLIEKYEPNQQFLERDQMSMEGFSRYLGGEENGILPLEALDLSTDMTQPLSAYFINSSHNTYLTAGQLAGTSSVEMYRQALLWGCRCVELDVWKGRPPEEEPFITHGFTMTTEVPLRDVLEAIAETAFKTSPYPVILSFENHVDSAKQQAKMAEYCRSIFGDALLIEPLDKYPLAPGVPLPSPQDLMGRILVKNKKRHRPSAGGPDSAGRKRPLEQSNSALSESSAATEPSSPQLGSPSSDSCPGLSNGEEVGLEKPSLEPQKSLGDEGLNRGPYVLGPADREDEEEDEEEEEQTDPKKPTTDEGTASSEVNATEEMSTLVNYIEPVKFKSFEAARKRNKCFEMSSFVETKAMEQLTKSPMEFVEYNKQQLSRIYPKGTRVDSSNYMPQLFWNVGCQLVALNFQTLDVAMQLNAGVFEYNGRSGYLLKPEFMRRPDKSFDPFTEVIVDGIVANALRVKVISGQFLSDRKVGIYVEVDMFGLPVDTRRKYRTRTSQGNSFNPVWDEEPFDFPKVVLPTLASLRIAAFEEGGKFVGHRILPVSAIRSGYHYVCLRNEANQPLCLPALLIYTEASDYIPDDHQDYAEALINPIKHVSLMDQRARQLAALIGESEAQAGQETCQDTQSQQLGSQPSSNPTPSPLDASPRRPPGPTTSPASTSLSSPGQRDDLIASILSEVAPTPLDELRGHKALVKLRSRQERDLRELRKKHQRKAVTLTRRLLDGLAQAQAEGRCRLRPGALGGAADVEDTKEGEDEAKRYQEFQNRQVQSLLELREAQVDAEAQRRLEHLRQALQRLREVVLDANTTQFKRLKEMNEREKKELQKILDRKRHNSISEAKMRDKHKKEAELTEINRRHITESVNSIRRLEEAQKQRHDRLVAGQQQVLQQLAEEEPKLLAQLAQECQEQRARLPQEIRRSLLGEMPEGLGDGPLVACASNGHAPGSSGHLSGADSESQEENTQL
PLCg1 inh: blocks human PLC-gamma1 enzyme activity | P19174 | purified PLC-gamma1, fluorogenic substrate, fluorescence | inhibition, % at 12.2 µM | actives 0.84% (n = 370,000) | AID 720700; in the data active = inhibition above about 9.5%
proCasp7 act: counter-screen: procaspase-7 (human) activation; P55210; recombinant procaspase-7, Ac-DEVD-pNA absorbance 405 nm; D23A/D198A/D206A triple mutant, cannot self-cleave; scale: DMSO 0, 5 µM enzyme 100; activation, % at 8.5 µM; actives 0.093% (n = 330,000);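 active = percent activation above the screen-wide mean plus 3 SD, cut at about 25% in these data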
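System: Uncleavable procaspase-7 mutant enzyme; Amount: 2 µM procaspase-7 mutant as dispensed; Schedule: 1 h compound preincubation, 2 h substrate cleavage, 25 °C; Measured by: 405 nm absorbance of p-nitroaniline; Evaluation: percent activation from buffer-corrected 0–120 min absorbance change; Control set: low DMSO alone, high DMSO plus 5 µM PC-7.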
sPLA2 confirm: human GIII-sPLA2 inhibition, confirmation. shares compounds with sPLA2-III inh. recombinant hGIII-sPLA2, BODIPY PC-A2 QFRET fluorescence. inhibition, % at 12.2 µM. actives 34% (n = 2,000). AID 743280;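 active = mean inhibition across triplicates above the hit cutoff set in the earlier primary screen, cut at about 19% in these data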;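 note: 0% = enzyme with DMSO and 100% = DMSO wells lacking enzyme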
535nm interf: optically interferes with 535nm fluorescence in sPLA2 counter-screen; shares compounds with sPLA2-III inh; BODIPY FL product fluorescence interference, QFRET; inhibition, % at 12.2 µM; actives 8.5% (n = 2,000); AID 743282;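 active = average inhibition above the solvent-only control mean plus 3 SD, cut at about 6% in these data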;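 note: 0% = DMSO with substrate plus product and 100% = DMSO with substrate alone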
535nm interf DR: counter-screen for HGIII-sPLA2 inhibitors: 535nm fluorescence interference, dose response; shares compounds with sPLA2-III inh; BODIPY FL product fluorescence interference, cell-free; IC50, µM; 240 tested, under 10 active;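 active = IC50 at or below 10 µM; inactive = IC50 above 10 µM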
Starred values were filed as active, the others as inactive; i = inactive; nt = not tested or not shown; ! = not active in a repeat.

SMILES | Arr AP2 block | sPLA2-III inh | proCasp3 act | PLC-beta3 inh | PLCg1 inh | proCasp7 act | sPLA2 confirm | 535nm interf | others
O=C(CCc1nnc(-c2ccccc2)o1)NC1CCCCC1 | -16 | 19* | 0 | -6 | 3 | -3 | 6 | -5
CNC(=S)N1CCN(c2nc(-c3ccc(F)cc3)cs2)CC1 | 10 | 20* | 3 | -9 | -5 | -9 | 14 | -1
COc1ccc2[nH]c(N=Nc3ccccc3C)c(O)c2c1 | -27 | 25* | -5 | -2 | -1 | -1 | 10 | 2
COc1ccc(C(=O)OC2C(OC)OCC(O)C2O)cc1 (stereo not given) | -10 | 3 | nt | 4 | 7 | nt | nt | nt
Cc1ccc(S(=O)(=O)NCC(C)n2cncn2)cc1C (stereo not given) | 6 | 20* | 4 | -6 | 1 | 5 | -3 | 1
Cc1ccc(NC(=S)N/N=C2/CCCCc3ccccc32)cc1 | 10 | 24* | -7 | -9 | 3 | -12 | 31* | -3 | 535nm interf DR=>122
CC1(C)CC(=O)C=C(c2ccc(OC(F)(F)F)cc2)C1 | 9 | 8 | 5 | 2 | -4 | 8 | nt | nt
Cc1ccc(C(=O)C2CCN(CC(=O)NCc3ccc(F)cc3)CC2)cc1 | -13 | 3 | 11 | -4 | 1 | 6 | nt | nt
CN(Cc1ccccc1)S(=O)(=O)c1ccc(NC(=O)C2CCCO2)cc1 (stereo not given) | -10 | 23* | 2 | -5 | 4 | 1 | -5 | -14
NNc1nc2c(F)cc(F)cc2s1 | 3 | 20* | 1 | -10 | -10 | 2 | 20* | 5
C=CC[n+]1c(-c2ccccc2)csc1NC(C)(C)C | 21 | 19* | 0 | 1 | -2 | 8 | 21* | -4
CCc1nc2ccc(C(=O)Nc3ccc(Cl)c(Cl)c3)cn2c1N(C)Cc1ccc(OC)cc1 | nt | -13 | nt | -18 | -13 | nt | nt | nt
Oc1cc(-c2ccncc2)cc2cccnc12 | 8 | -3 | 0 | -3 | -5 | -3 | nt | nt
Cc1ccc(N2CN(Cc3cccnc3)CNC2=S)cc1 | 9 | 1 | -5 | 3 | 3 | 0 | nt | nt
O=S(=O)(O)c1ccc(O)c2cc(Nc3ccccc3)ccc12 | 2 | 25* | nt | -172 | -126 | nt | 11 | 1
Cc1ccccc1NC(=S)NC(=O)c1cncc(Br)c1 | 4 | 23* | 4 | 4 | 1 | 6 | 7 | 2
CC(C(=O)Nc1ccc(C(=O)O)c(O)c1)N1C(=O)/C(=C\c2ccco2)SC1=S (stereo not given) | -3 | nt | -5 | nt | nt | -12 | nt | nt
O=Cc1nc(Nc2cc(F)cc(F)c2)nc(NC2CCCC2)n1 | nt | 28* | nt | 1 | 1 | nt | 23* | -8
COc1ccc(CNC(=O)CSc2nc3ccc(N)cc3s2)cc1 | 6 | 29* | -3 | -8 | -1 | -3 | 12 | -3
Cc1cccnc1NC(=S)Nc1ccc(F)cc1F | -1 | 20* | -10 | -5 | -4 | -16 | 21* | -4
CC(C)(C)c1ccc(C#C[C@@H]2C=C[C@@H](O)[C@@H](CO)O2)cc1 | nt | 20* | nt | 3 | 1 | nt | -2 | -12
O=S(=O)(NNc1ccc(Cl)nn1)c1ccc(F)cc1 | -5 | 19* | -14 | 3 | 1 | -10 | 15 | 8.3*
CCOC(=O)c1cc2sccc2n1CC(=O)Nc1ccc(OC)cc1OC | 0 | 21* | 3 | -2 | -1 | 0 | -25 | -18
O=C(O)c1cccc(N2C(=O)c3cccnc3C2=O)c1 | -5 | 1 | 6 | 4 | -1 | 4 | nt | nt
C=CCn1c(C2CC2)n[nH]c1=S | 33 | 13 | -4 | 0 | 2 | -2 | nt | nt
SMILES | Arr AP2 block | sPLA2-III inh | proCasp3 act | PLC-beta3 inh | PLCg1 inh | proCasp7 act | sPLA2 confirm | 535nm interf | others
Cc1ccc(-c2nnc(SCC(=O)Nc3ccc4c(c3)OCCO4)n2-c2ccc(C)cc2)cc1 | nt | 21* | nt | 0 | 1 | nt | -15 | -23
CCCCn1cnc2c(sc3nc4c(cc32)CSC(C)(C)C4)c1=O | 31 | 16 | 2 | -2 | -3 | 5 | nt | nt
CCOC(=O)/C(=C/c1ccc(N2CCC(c3ccccc3)=N2)cc1)C(C)=O | 4 | nt | nt | nt | nt | nt | nt | nt
Cc1oc2cc3oc(=O)c(CCC(=O)N(C)CC(=O)O)c(C)c3cc2c1C | 10 | 23* | 9 | i | i | 3 | 6 | -4
COC(=O)c1cc(-c2ccc(C)c3ccccc23)c(=O)n2c1CCC2 | nt | -8 | nt | -13 | -7 | nt | nt | nt
COc1ccc(OC)c(S(=O)(=O)N2CCC(c3cn4ccccc4n3)CC2)c1 | nt | -11 | nt | -138 | -106 | nt | nt | nt
COC(=O)c1cc(C(=O)Nc2nc3ccccc3[nH]2)cc([N+](=O)[O-])c1 | 2 | 29* | -1 | -13 | -8 | 4 | 15 | 7.0*
COc1ccc(NC(=O)CCn2c(=S)[nH]c3ccccc3c2=O)cc1 | 25 | 9 | 10 | -1 | 2 | -7 | nt | nt
CCc1ccc(NC(=O)NNC(=O)c2ccc3ccccc3c2O)cc1 | -5 | 32* | nt | -77 | -45 | nt | 25* | 5
COC(=O)[C@]12C[C@H](CC(=O)NCCCN3CCCC3=O)C(=O)N(CCC3=CCCCC3)C1=C[C@H](C1CCCC1)O[C@@H]2C | nt | -5 | nt | 1 | 1 | nt | nt | nt
O=C(/C=C/c1ccccc1)NC(=S)NNC(=O)c1cnccn1 | 23 | 25* | -2 | -9 | 5 | 2 | 34* | -1 | 535nm interf DR=>122
S=C(Nc1ccc(Cl)cc1)c1nc2ccccc2[nH]1 | 11 | 30* | 7 | 8 | 6 | 3 | 36* | 2 | 535nm interf DR=>122
CCCC[C@H]1C2CC(OC(=O)NCCCC(=O)OCC)C(C2)[C@H]2CCCCN21 (stereo not given in full) | nt | 7 | nt | 2 | -3 | nt | nt | nt
O=C(COC(=O)COc1ccc(Br)cc1)NC1CCCC1 | 4 | 0 | 6 | 2 | -2 | 6 | nt | nt
O=C1/C(=C/c2ccccn2)SC(=S)N1Nc1ncc(C(F)(F)F)cc1Cl | -14 | 21* | nt | -31 | -19 | nt | 32* | -1 | 535nm interf DR=>122
CC(=O)C(C(C)=O)C1(O)C(=O)c2ccccc2C1=O | -6 | 22* | 3 | 0 | 3 | -7 | -5 | -4
Cc1onc(C(=O)N2CCOCC2)c1[N+](=O)[O-] | 4 | 11 | 11 | 4 | -1 | -9 | nt | nt

Bioassay records: PubChem, several laboratories
